Results reported in ChEMBL document CHEMBL1128224 (J Med Chem, 1995).

Experiments:
[1] = biological target: Delta-type opioid receptor (Mus musculus) (UniProt P32300); assay: IC50 ratio was measured on DADLE (delta) in the mouse vas deferens (MVD) preparation
[2] = biological target: Mu-type opioid receptor (Cavia porcellus) (UniProt P97266); assay: IC50 ratio was measured on Morphine(mu) in the guinea pig ileal longitudinal muscle(GPI) preparation; assay type: tissue-based; settings: Muscle tissue
[3] = biological target: T1, Opioid receptors; delta & kappa (Homo sapiens) (UniProt P41145+P41143); assay: Selectivity as the ratio of Ki value towards kappa receptor to that of delta 1 receptor.; assay type: protein assay
[4] = biological target: Kappa-type opioid receptor (Cavia porcellus, UniProt P41144); assay: The opioid receptor affinity(Ki) was evaluated by competition with 9 (Opioid receptor kappa 1) on guinea pig brain membranes; set-up: species or system Membrane
[5] = biological target: Kappa-type opioid receptor (Cavia porcellus) (UniProt P41144); assay: IC50 ratio was measured on ethylketazocine (Opioid receptor kappa 1) in the guinea pig ileal longitudinal muscle(GPI) preparation
[6] = biological target: Mu-type opioid receptor (Cavia porcellus, UniProt P97266); assay: The opioid receptor affinity(Ki) was evaluated by competition with [3H]DAMGO (mu) on guinea pig brain membranes; set-up: species or system Membrane
[7] = biological target: T2, Opioid receptors; mu & delta (Homo sapiens) (UniProt P41143+P35372); assay: Selectivity as the ratio of Ki value towards mu receptor to that of delta 1 receptor.; assay type: protein assay
[8] = biological target: T2, Opioid receptors; mu & delta (Homo sapiens); assay: Selectivity as the ratio of IC50 value against delta receptor to that of mu receptor.; assay type: protein assay
[9] = biological target: T1, Opioid receptors; delta & kappa (Homo sapiens); assay: Selectivity as the ratio of IC50 value against delta receptor to that of kappa receptor.; assay type: protein assay
[10] = biological target: Delta-type opioid receptor (Mus musculus) (UniProt P32300); assay: The antagonist potencies mediated through […] were expressed as Ke values calculated on DADLE(delta) in the mouse vas deferens(MVD) preparation; assay type: functional
Summary of the method: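 In electrically stimulated mouse vas deferens with DADLE as agonist, antagonist was preincubated 15 min at 100 nM unless otherwise specified. Ke = [antagonist]/(IC50 ratio − 1) from the Schild relationship, averaged over at least three IC50 ratio determinations.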

[11] = tested on: Mus musculus; assay: Intravenous dose required to produce an equivalnet antagonism of DPDPE-induced antinociception.; assay type: functional
Summary of the method: (§1)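 In the mouse tail-flick assay against DPDPE-induced antinociception, the antagonist was given icv or iv. […] The iv/icv value is the ratio of these two doses.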

[12] = biological target: Kappa-type opioid receptor (Mus musculus) (UniProt P33534); assay: Antagonist activity against the kappa opioid receptor using U-50,488H as agonist at 20 pmol/kg (icv) was determined as ratio of ED50 of antagonist to the control (ED50 of control = 27.3 (8.5-52.8) umol/kg); assay type: functional
[13] = biological target: Delta-type opioid receptor (Mus musculus) (UniProt P32300); assay: (§2) Antagonist activity against the delta1 opioid receptor using DPDPE as agonist at 20 pmol/kg (icv) was determined as ratio of ED50 of antagonist to the control (ED50 of control = 8.6 (6.5-11.1) nmol/kg); assay type: functional
[14] = biological target: Mu-type opioid receptor (Mus musculus) (UniProt P42866); assay: Antagonist activity against the mu opioid receptor using morphine as agonist at 20 pmol/kg (icv) was determined as ratio of ED50 of antagonist to the control (ED50 of control = 9.7 (8.6-10.9) umol/kg); assay type: functional
[15] = Ratio of iv dose to that of icv.; assay type: functional; summary of the method: as §1
[16] = tested on: Mus musculus; assay: Intracerebroventricular dose required to produce an equivalnet antagonism of DPDPE-induced antinociception.; assay type: functional; summary of the method: as §1
[17] = as §2; assay type: functional
[18] = biological target: Delta-type opioid receptor (Homo sapiens) (UniProt P41143); settings: 0.8 umol/kg

Q: Which results are given for `NCCC[C@@H](NC(=O)c1cccc2c3c([nH]c12)[C@@H]1Oc2c(O)ccc4c2C12CCN(CC1CC1)C(C4)[C@]2(O)C3)C(=O)O` (some centres not stated)?
A: IC50 ratio [1]: 58; IC50 ratio [2]: 3; Selectivity [3]: 320; Ki [4]: 57 nM; IC50 ratio [5]: 0.9; Ki [6]: 136 nM; Selectivity [7]: 756; Selectivity [8]: 20; Selectivity [9]: 63; Ke [10]: 1.8 nM

Q: With `O=C(O)CNC(=O)c1cccc2c3c([nH]c12)[C@@H]1Oc2c(O)ccc4c2C12CCN(CC1CC1)C(C4)[C@]2(O)C3` (some centres not stated) as the compound, how does the IC50 ratio [1] read?
A: The IC50 ratio was 32.

Q: What about the IC50 ratio [2] of the same compound?
A: Its IC50 ratio is 1.5.

Q: What about the Dose [11] of the same compound?
A: The Dose was 0.53 µM/kg.

Q: And the Selectivity [3]?
A: Its Selectivity is 30000.

Q: And the ED50 ratio [12]?
A: Its ED50 ratio is 0.8.

Q: What about the ED50 ratio [13] of the same compound?
A: The ED50 ratio was 5.3.

Q: What about the ED50 ratio [14] of the same compound?
A: The ED50 ratio was 0.9.

Q: And the IC50 ratio [5]?
A: The IC50 ratio was 1.1.

Q: What about the Ratio [15] of the same compound?
A: The Ratio was 112766.

Q: And the Ki [6]?
A: Its Ki is 206 nM.

Q: What about the Selectivity [7] of the same compound?
A: The Selectivity was 38200.

Q: And the Selectivity [8]?
A: The Selectivity was 21.

Q: What about the Dose [16] of the same compound?
A: The Dose was 4.7 pM/kg.

Q: And the Selectivity [9]?
A: Its Selectivity is 30.

Q: And the Ke [10]?
A: The Ke was 3.2 nM.

Q: What does the source list for `O=C(O)C[C@@H](NC(=O)c1cccc2c3c([nH]c12)[C@@H]1Oc2c(O)ccc4c2C12CCN(CC1CC1)C(C4)[C@]2(O)C3)C(=O)O` (some centres not stated)?
A: IC50 ratio [1]: 89; IC50 ratio [2]: 1.3; Dose [11]: 0.62 µM/kg; ED50 ratio [17]: 2.6; Selectivity [3]: 6250; Ki [4]: 893 nM; ED50 ratio [14]: 1; IC50 ratio [5]: 2.1; Ki [6]: 368 nM; Selectivity [7]: 2570; Selectivity [8]: 67; ED50 ratio [18]: 2.3; Dose [16]: 12.5 pM/kg; Selectivity [9]: 30; Ke [10]: 1.1 nM

Q: For `O=C(O)c1cccc2c3c([nH]c12)[C@@H]1Oc2c(O)ccc4c2C12CCN(CC1CC1)C(C4)[C@]2(O)C3` (some centres not stated), which IC50 ratio [1] is on record?
A: The IC50 ratio was 25.

Q: What about the IC50 ratio [2] of the same compound?
A: The IC50 ratio was 2.

Q: What about the Selectivity [3] of the same compound?
A: The Selectivity was 3250.

Q: What about the IC50 ratio [5] of the same compound?
A: Its IC50 ratio is 1.

Q: What about the Ki [6] of the same compound?
A: Its Ki is 24 nM.

Q: And the Selectivity [7]?
A: Its Selectivity is 1850.

Q: And the Selectivity [8]?
A: Its Selectivity is 122.

Q: What about the Selectivity [9] of the same compound?
A: Its Selectivity is 231.

Q: What about the Ke [10] of the same compound?
A: The Ke was 0.4 nM.

Q: For `NCCCC[C@@H](NC(=O)c1cccc2c3c([nH]c12)[C@@H]1Oc2c(O)ccc4c2C12CCN(CC1CC1)C(C4)[C@]2(O)C3)C(=O)O` (some centres not stated), which IC50 ratio [1] is on record?
A: The IC50 ratio was 20.

Q: What about the IC50 ratio [2] of the same compound?
A: Its IC50 ratio is 1.

Q: And the Selectivity [3]?
A: Its Selectivity is 134.

Q: And the Ki [4]?
A: Its Ki is 41 nM.

Q: And the IC50 ratio [5]?
A: The IC50 ratio was 1.1.

Q: What about the Ki [6] of the same compound?
A: Its Ki is 219 nM.

Q: What about the Selectivity [7] of the same compound?
A: The Selectivity was 719.

Q: And the Selectivity [8]?
A: Its Selectivity is 20.

Q: What about the Selectivity [9] of the same compound?
A: The Selectivity was 20.

Q: What about the Ke [10] of the same compound?
A: The Ke was 5.2 nM.

Q: Which Dose [11] does the source give for `Oc1ccc2c3c1O[C@H]1c4[nH]c5ccccc5c4C[C@@]4(O)[C@@H](C2)N(CC2CC2)CC[C@]314` [NALTRINDOLE] here?
A: The Dose was 2.19 µM/kg.

Q: What about the Dose [16] of the same compound?
A: Its Dose is 300 pM/kg.

Q: And the Ke [10]?
A: Its Ke is 0.2 nM.

Q: For `N=C(N)NCCC[C@@H](NC(=O)c1cccc2c3c([nH]c12)[C@@H]1Oc2c(O)ccc4c2C12CCN(CC1CC1)C(C4)[C@]2(O)C3)C(=O)O` (some centres not stated), which IC50 ratio [1] is on record?
A: Its IC50 ratio is 31.

Q: What about the IC50 ratio [2] of the same compound?
A: The IC50 ratio was 1.3.

Q: And the Selectivity [3]?
A: Its Selectivity is 1180.

Q: And the Ki [4]?
A: The Ki was 188 nM.

Q: What about the IC50 ratio [5] of the same compound?
A: Its IC50 ratio is 1.2.

Q: What about the Ki [6] of the same compound?
A: The Ki was 333 nM.

Q: And the Selectivity [7]?
A: Its Selectivity is 2100.

Q: What about the Selectivity [8] of the same compound?
A: The Selectivity was 24.

Q: What about the Selectivity [9] of the same compound?
A: The Selectivity was 27.

Q: What about the Ke [10] of the same compound?
A: The Ke was 3.3 nM.
